Tests used:
Assay type in all cases: functional
[1] = system: HOP-92; assay: Antitumor activity against human HOP92 cells after 48 hrs by SRB assay; settings: HOP-92, 48 h
How it was run: (§1)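 NCI60 panel in RPMI 1640 with 5% FBS and 2 mM L-glutamine. Cells were plated at 5000–40,000/well by doubling time, held 24 h, then time-zero plates were TCA-fixed. Five concentrations (10-fold or half-log dilutions of DMSO stocks) were applied for 48 h at 37 °C, 5% CO2. Cells were fixed with cold TCA (10% final adherent, 16% suspension) and stained with 0.4% SRB. Bound dye was dissolved in 10 mM Tris and read at 515 nm. GI50, TGI and LC50 were calculated per line.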

[2] = system: ACHN; assay: Cytotoxicity against human ACHN cells assessed as cellular growth at 10 uM after 48 hrs by SRB assay
How it was run: (§2)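 NCI60 single-dose screen of cells in RPMI 1640 with 5% FBS and 2 mM L-glutamine, preincubated 24 h at 37 °C, 5% CO₂. Cells were then exposed 48 h to compound added from DMSO stock. TCA-fixed, stained with 0.4% SRB in 1% acetic acid, dye solubilised in 10 mM Tris base and read at 515 nm. Growth is given as percent of untreated control.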

[3] = system: HCT-116; assay: Cytotoxicity against human HCT116 cells assessed as cellular growth at 10 uM after 48 hrs by SRB assay; how it was run: as §2
[4] = system: OVCAR-8; assay: Cytotoxicity against human OVCAR8 cells assessed as cellular growth at 10 uM after 48 hrs by SRB assay
How it was run: (§3)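 NCI-60 panel lines grown in RPMI 1640 with 5% FBS and 2 mM L-glutamine. Plated at 5000–40,000 cells/well and preincubated 24 h at 37 °C, 5% CO₂, with time-zero plates fixed in TCA. Compounds, dissolved in DMSO and diluted in medium, were applied for 48 h. Cells were TCA-fixed (10% final for adherent, 16% for suspension) and stained with 0.4% SRB in 1% acetic acid. Dye was solubilised in 10 mM Tris base and read at 515 nm; growth was expressed as a percentage of untreated control.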

[5] = system: K562; assay: Cytotoxicity against human K562 cells assessed as cellular growth at 10 uM after 48 hrs by SRB assay; how it was run: as §2
[6] = system: CCRF-CEM; assay: Cytotoxicity against human CCRF-CEM cells assessed as cellular growth at 10 uM after 48 hrs by SRB assay; how it was run: as §2
[7] = system: MDA-MB-468; assay: Antitumor activity against human MDA-MB-468 cells after 48 hrs by SRB assay; settings: MDA-MB-468, 48 h; how it was run: as §1
[8] = system: NCI-H322M; assay: Antitumor activity against human NCI-H322M cells after 48 hrs by SRB assay; how it was run: as §1
[9] = system: HOP-62; assay: Antitumor activity against human HOP62 cells after 48 hrs by SRB assay; settings: HOP-62, 48 h; how it was run: as §1
[10] = system: IGROV-1; assay: Antitumor activity against human IGROV1 cells after 48 hrs by SRB assay; settings: IGROV-1, 48 h; how it was run: as §1
[11] = system: PC-3; assay: Antitumor activity against human PC3 cells after 48 hrs by SRB assay; settings: PC-3, 48 h; how it was run: as §1
[12] = system: LOX IMVI; assay: Cytotoxicity against human LOXIMVI cells assessed as cellular growth at 10 uM after 48 hrs by SRB assay; how it was run: as §2
[13] = system: SF-295; assay: Cytotoxicity against human SF295 cells assessed as cellular growth at 10 uM after 48 hrs by SRB assay; how it was run: as §3
[14] = system: NCI-H226; assay: Cytotoxicity against human NCI-H226 cells assessed as cellular growth at 10 uM after 48 hrs by SRB assay; how it was run: as §3
[15] = system: NCI-H322M; assay: Cytotoxicity against human NCI-H322M cells assessed as cellular growth at 10 uM after 48 hrs by SRB assay; how it was run: as §3
[16] = system: SW-620; assay: Antitumor activity against human SW620 cells after 48 hrs by SRB assay; settings: SW-620, 48 h
How it was run: (§4)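 NCI60 panel cells grown in RPMI 1640 with 5% FBS and 2 mM L-glutamine, plated at 5000–40,000 cells/well and preincubated 24 h at 37 °C, 5% CO₂. Compound was added from DMSO at five concentrations, 10-fold or 1/2 log dilutions, then incubated 48 h.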

[17] = system: SR; assay: Cytotoxicity against human SR cells assessed as cellular growth at 10 uM after 48 hrs by SRB assay; how it was run: as §3
[18] = system: SF-539; assay: Antitumor activity against human SF539 cells after 48 hrs by SRB assay; settings: SF-539, 48 h; how it was run: as §4
[19] = system: UACC-62; assay: Cytotoxicity against human UACC62 cells assessed as cellular growth at 10 uM after 48 hrs by SRB assay; how it was run: as §3
[20] = system: Malme-3M; assay: Antitumor activity against human MALME-3M cells after 48 hrs by SRB assay; how it was run: as §1
[21] = system: SNB-75; assay: Cytotoxicity against human SNB75 cells assessed as cellular growth at 10 uM after 48 hrs by SRB assay; how it was run: as §3
[22] = system: RPMI-8226; assay: Antitumor activity against human RPMI8226 cells after 48 hrs by SRB assay; settings: RPMI-8226, 48 h; how it was run: as §1
[23] = system: HT-29; assay: Antiproliferative activity against human HT-29 cells after 48 hrs by SRB assay; settings: HT-29, 48 h; how it was run: as §1
[24] = system: OVCAR-3; assay: Cytotoxicity against human OVCAR3 cells assessed as cellular growth at 10 uM after 48 hrs by SRB assay; how it was run: as §3
[25] = system: SF-268; assay: Cytotoxicity against human SF268 cells assessed as cellular growth at 10 uM after 48 hrs by SRB assay; how it was run: as §3
[26] = read-out: LC50 (the source's name)
[27] = read-out: pLC50 (the source's name) (converted)

COc1ccc(/C(=C2/O[C@@H]([C@H]3COC(C)(C)O3)[C@H]3OC(C)(C)O[C@@H]23)c2cc(OC)c(OC)c(OC)c2)cc1O
GI50 [1]: 5.45 µM | TGI [1]: 31.8 µM | CC50 [1, 26]: > 100 µM | Activity [2]: 44.73% | Activity [3]: 53.99% | Activity [4]: 68.27% | Activity [5]: 24.28% | Activity [6]: 47.94% | GI50 ([7]; read-out: GI50): 1.45 µM | CC50 [7, 26]: 80.6 µM | TGI ([7]; read-out: TGI): 34.1 µM | GI50 ([7]; read-out: pGI50 (converted)): 14.5 µM | CC50 [7, 27]: > 100 µM | TGI ([7]; read-out: pTGI (converted)): 33.9 µM | GI50 ([8]; read-out: GI50): 6.58 µM | CC50 [8, 26]: > 100 µM | TGI ([8]; read-out: TGI): > 100 µM | GI50 ([8]; read-out: pGI50 (converted)): 6.61 µM | CC50 [8, 27]: > 100 µM | TGI ([8]; read-out: pTGI): > 100 µM | GI50 [9]: 5.93 µM | TGI [9]: 25.5 µM | CC50 [9, 26]: 96.8 µM | GI50 ([10]; read-out: GI50): 3.32 µM | CC50 [10, 26]: > 100 µM | TGI ([10]; read-out: TGI): > 100 µM | GI50 ([10]; read-out: pGI50 (converted)): 33.1 µM | CC50 [10, 27]: > 100 µM | TGI ([10]; read-out: pTGI): > 100 µM | GI50 ([11]; read-out: GI50): 5.11 µM | CC50 [11, 26]: > 100 µM | TGI ([11]; read-out: TGI): > 100 µM | GI50 ([11]; read-out: pGI50 (converted)): 5.13 µM | CC50 [11, 27]: > 100 µM | TGI ([11]; read-out: pTGI): > 100 µM | Activity [12]: 36.94% | Activity [13]: 85.23% | Activity [14]: 107.94% | Activity [15]: 34.81% | GI50 ([16]; read-out: GI50): 4.05 µM | CC50 [16, 26]: > 100 µM | TGI ([16]; read-out: TGI): > 100 µM | GI50 ([16]; read-out: pGI50 (converted)): 4.07 µM | CC50 [16, 27]: > 100 µM | TGI ([16]; read-out: pTGI): > 100 µM | Activity [17]: 25.4% | GI50 [18]: 2.59 µM | TGI [18]: 6.63 µM | CC50 [18, 26]: > 100 µM | Activity [19]: 93.16% | GI50 [20]: 5.46 µM | LC50 (concentration killing 50% of cells present at time zero) [20]: > 100 µM | TGI [20]: > 100 µM | Activity [21]: 6.11% | LC50 (concentration killing 50% of starting cells) [22]: > 100 µM | GI50 ([22]; read-out: GI50): 4.63 µM | TGI ([22]; read-out: TGI): > 100 µM | GI50 ([22]; read-out: pGI50 (converted)): 4.68 µM | CC50 [22, 27]: > 100 µM | TGI ([22]; read-out: pTGI (converted)): > 100 µM | LC50 (50% net cell kill) [23]: > 100 µM | GI50 ([23]; read-out: GI50): 3.99 µM | TGI ([23]; read-out: TGI): > 100 µM | GI50 ([23]; read-out: pGI50 (converted)): 3.98 µM | CC50 [23, 27]: > 100 µM | TGI ([23]; read-out: pTGI (converted)): > 100 µM | Activity [24]: 48% | Activity [25]: 36.3%

Source: ChEMBL document CHEMBL1828575, “Design, synthesis and antiproliferative activities of biarylolefins based on polyhydroxylated and carbohydrate scaffolds” (Eur J Med Chem, 2011)
